We go through seven compounds from PubChem BioAssay AID540337 (Southern Research Specialized Biocontainment Screening …, 2011).

For the test, the system named is HEp-2 RSV Long CPE inhibition, luminescence. Kind of test: RSV-induced cytopathic effect inhibitors, dose response, cell-based, synthesized compounds, set 12, CPE (AID 540337). The gist of the method: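 Signal: luminescence-based measure of virus-induced cytopathic effect. Material: HEp-2 cells infected with RSV strain Long. Repeats: triplicate. Timing: 6 d at 37 °C. Control set: uninfected cell-only wells and virus-infected wells without compound. Evaluation: % CPE inhibition scaled to virus-only and uninfected wells, IC50. Also added: RSV Long, MOI 0.45.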
In general terms: Protection from cytopathic effect is a common read-out in antiviral testing.

Activity calls are given as the source filed them.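 Rule for the calls: active = at least 50% inhibition of virus-induced cell damage; inactive = the rest.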

Consider `COCCCNC(=O)c1ccc(Cn2c(=O)c3ccccc3n(Cc3ccccn3)c2=O)cc1`, for which the IC50 was > 50 µM (inactive).

For the compound `COCCCNC(=O)c1ccc(Cn2c(=O)c3ccccc3n(Cc3cccnc3)c2=O)cc1`, the IC50 is > 50 µM (inactive).

On to `COCCCNC(=O)c1ccc(Cn2c(=O)c3ccccc3n(CCc3ccc(C)cc3)c2=O)cc1`, for which the IC50 is > 50 µM (inactive). Under `COCCCNC(=O)c1ccc(Cn2c(=O)c3ccccc3n(CCc3ccc(C(F)(F)F)cc3)c2=O)cc1` stands > 50 µM (inactive); under `COCCCNC(=O)c1ccc(Cn2c(=O)c3ccccc3n(Cc3ccc(C)cc3)c2=O)cc1`, 2.5 µM; under `COCCCNC(=O)c1ccc(Cn2c(=O)c3ccccc3n(CCc3ccc(Br)cc3)c2=O)cc1`, > 50 µM (inactive). Under `COCCCNC(=O)c1ccc(Cn2c(=O)c3ccccc3n(CC3CCCCC3)c2=O)cc1` stands > 50 µM (inactive).

One may read the IC50 as the concentration that gives 50% inhibition.
